Source: paper PMC9060504 (Proceedings of the National Academy of Sciences of the …, 2022)
Blank lines part the entries; values can stand above or below the compound they belong to.

Columns and labels:
[1] = biological target: T1, STIM1 together with Orai3 (Homo sapiens, UniProt Q9BRQ5); details: cited from earlier work
Orai1 P245L = Orai1 P245L (Homo sapiens, UniProt Q96D31, P245L); assay: Current recording, constitutively open Orai1 P245L mutant; assay type: cell-based; details: 10 μM
In short: (§1)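 Whole-cell currents were recorded from cells expressing the Orai1 mutant or the chimera (the chimera with STIM1). Cells were superfused with extracellular solution containing 10 mM Ca2+, with or without 10 μM test compound or 10 μM La3+. During recording, cells were kept dark or illuminated at the indicated wavelengths. Time courses and I-V plots were collected.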

Orai2 = Orai2 (Homo sapiens, UniProt Q96SN7); assay: Ca2+ imaging of SOCE, Orai TKO HEK293 cells expressing STIM1 and Orai2; assay type: cell-based; details: 100 μM, dark
Sequence of Orai2 (Q96SN7 whole entry): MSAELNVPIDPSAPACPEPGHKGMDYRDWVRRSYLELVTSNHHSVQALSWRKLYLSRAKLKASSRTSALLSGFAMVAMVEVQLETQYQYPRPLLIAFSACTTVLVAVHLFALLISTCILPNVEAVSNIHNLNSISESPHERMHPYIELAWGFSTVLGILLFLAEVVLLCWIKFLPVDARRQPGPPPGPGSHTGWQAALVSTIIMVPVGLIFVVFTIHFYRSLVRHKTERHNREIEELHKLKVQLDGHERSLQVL

[2] = Trans:cis isomer ratio by 1H NMR; assay type: physicochemical
InsP3R = assay: Ca2+ imaging of IP3-mediated ER Ca2+ release in STIM DKO cells; assay type: cell-based; details: 100 μM
In short: (§2)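 Cells were loaded with 5 μM Cal-590 in Ringer's solution for 60 min, excited at 560 nm, and imaged every 3 or 10 s. Each experiment recorded 10 to 97 cells, and their responses were averaged. The Ca2+ change after activating each transport mechanism with 100 μM test compound present was normalized to the change in DMSO-treated control cells.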

TRPC6 = TRPC6 (Homo sapiens, UniProt Q9Y210); assay: Ca2+ imaging of TRPC6-mediated Ca2+ influx in STIM DKO cells; assay type: cell-based; details: 100 μM
Sequence of TRPC6 (Q9Y210 whole entry, species assumed): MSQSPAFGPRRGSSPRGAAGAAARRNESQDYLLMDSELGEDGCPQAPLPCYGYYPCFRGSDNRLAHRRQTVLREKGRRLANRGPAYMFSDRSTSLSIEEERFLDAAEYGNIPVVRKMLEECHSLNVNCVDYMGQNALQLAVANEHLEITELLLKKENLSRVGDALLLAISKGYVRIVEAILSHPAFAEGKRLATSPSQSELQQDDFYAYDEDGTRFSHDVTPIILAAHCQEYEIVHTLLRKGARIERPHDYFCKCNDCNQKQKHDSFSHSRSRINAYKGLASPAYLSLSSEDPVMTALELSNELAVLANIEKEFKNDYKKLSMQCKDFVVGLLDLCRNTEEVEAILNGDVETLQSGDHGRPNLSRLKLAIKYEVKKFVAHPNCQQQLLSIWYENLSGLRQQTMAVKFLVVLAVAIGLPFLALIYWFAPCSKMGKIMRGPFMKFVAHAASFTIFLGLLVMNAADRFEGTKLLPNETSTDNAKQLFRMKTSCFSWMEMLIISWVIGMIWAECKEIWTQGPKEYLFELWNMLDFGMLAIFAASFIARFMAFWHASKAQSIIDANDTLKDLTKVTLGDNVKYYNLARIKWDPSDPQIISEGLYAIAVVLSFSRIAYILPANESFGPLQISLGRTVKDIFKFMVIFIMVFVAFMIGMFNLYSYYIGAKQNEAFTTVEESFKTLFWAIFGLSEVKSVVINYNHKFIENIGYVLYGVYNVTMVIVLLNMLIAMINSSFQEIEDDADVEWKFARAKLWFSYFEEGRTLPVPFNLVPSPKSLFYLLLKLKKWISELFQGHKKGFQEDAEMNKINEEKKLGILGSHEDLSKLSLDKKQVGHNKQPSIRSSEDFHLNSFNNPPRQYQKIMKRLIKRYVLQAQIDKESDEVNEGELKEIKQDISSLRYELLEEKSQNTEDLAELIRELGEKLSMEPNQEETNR
In short: as §2

[3] = biological target: T1, STIM1 together with Orai3; assay: Whole-cell patch-clamp CRAC current in cells coexpressing STIM1 and Orai3; assay type: cell-based
NCX1 = NCX1 (Homo sapiens, UniProt P32418); assay: Ca2+ imaging of reverse Na+/Ca2+ exchange in cells overexpressing NCX1; assay type: cell-based
Sequence of NCX1 (P32418 36-973): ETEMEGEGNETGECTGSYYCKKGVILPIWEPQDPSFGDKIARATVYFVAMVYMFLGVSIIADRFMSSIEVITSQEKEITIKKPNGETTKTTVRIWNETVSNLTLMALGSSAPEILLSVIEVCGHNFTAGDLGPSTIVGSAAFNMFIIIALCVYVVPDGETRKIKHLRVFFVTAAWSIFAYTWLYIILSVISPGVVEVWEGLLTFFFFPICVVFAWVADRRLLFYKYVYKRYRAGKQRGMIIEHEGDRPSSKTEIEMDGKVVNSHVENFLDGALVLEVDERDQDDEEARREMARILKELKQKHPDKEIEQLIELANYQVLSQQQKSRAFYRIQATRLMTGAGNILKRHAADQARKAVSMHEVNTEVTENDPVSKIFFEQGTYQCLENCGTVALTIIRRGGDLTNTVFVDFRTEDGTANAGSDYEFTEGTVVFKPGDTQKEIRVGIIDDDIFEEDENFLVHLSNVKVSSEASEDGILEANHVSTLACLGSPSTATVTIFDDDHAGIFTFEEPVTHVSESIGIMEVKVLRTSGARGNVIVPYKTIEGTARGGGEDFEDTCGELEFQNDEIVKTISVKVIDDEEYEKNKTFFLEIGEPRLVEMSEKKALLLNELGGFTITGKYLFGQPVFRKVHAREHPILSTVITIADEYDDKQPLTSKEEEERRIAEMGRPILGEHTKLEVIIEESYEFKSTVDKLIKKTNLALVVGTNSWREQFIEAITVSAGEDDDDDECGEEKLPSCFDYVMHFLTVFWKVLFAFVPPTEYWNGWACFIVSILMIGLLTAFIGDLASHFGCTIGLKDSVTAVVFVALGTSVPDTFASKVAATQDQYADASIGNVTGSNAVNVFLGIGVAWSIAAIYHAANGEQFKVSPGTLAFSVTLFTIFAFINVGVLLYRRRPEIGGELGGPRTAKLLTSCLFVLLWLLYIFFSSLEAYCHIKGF
In short: as §2

[4] = biological target: STIM1 together with Orai2 (Homo sapiens, UniProt Q96SN7); assay: Whole-cell patch-clamp CRAC current in cells coexpressing STIM1 and Orai2; assay type: cell-based
Sequence of STIM1 together with Orai2 (Q96SN7 whole entry): as the sequence (Q96SN7 whole entry) above

Orai1 V102A = Orai1 V102A (Homo sapiens, UniProt Q96D31, V102A); assay: Current recording, constitutively open Orai1 V102A mutant; assay type: cell-based; details: 10 μM
Sequence of Orai1 V102A (Q96D31 whole entry V102A): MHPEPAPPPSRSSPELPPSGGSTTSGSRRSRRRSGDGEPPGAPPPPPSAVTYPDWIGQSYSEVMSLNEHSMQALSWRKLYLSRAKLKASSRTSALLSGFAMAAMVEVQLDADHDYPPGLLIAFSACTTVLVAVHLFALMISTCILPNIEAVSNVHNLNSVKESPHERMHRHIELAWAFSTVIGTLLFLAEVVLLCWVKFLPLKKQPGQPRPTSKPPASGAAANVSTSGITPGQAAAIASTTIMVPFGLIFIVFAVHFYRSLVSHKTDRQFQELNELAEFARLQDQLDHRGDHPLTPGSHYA
In short: as §1

TRPC3 = TRPC3 (Homo sapiens, UniProt Q13507); assay: Ca2+ imaging of TRPC3-mediated Ca2+ influx in STIM DKO cells; assay type: cell-based; details: 100 μM
Sequence of TRPC3 (Q13507 whole entry, species assumed): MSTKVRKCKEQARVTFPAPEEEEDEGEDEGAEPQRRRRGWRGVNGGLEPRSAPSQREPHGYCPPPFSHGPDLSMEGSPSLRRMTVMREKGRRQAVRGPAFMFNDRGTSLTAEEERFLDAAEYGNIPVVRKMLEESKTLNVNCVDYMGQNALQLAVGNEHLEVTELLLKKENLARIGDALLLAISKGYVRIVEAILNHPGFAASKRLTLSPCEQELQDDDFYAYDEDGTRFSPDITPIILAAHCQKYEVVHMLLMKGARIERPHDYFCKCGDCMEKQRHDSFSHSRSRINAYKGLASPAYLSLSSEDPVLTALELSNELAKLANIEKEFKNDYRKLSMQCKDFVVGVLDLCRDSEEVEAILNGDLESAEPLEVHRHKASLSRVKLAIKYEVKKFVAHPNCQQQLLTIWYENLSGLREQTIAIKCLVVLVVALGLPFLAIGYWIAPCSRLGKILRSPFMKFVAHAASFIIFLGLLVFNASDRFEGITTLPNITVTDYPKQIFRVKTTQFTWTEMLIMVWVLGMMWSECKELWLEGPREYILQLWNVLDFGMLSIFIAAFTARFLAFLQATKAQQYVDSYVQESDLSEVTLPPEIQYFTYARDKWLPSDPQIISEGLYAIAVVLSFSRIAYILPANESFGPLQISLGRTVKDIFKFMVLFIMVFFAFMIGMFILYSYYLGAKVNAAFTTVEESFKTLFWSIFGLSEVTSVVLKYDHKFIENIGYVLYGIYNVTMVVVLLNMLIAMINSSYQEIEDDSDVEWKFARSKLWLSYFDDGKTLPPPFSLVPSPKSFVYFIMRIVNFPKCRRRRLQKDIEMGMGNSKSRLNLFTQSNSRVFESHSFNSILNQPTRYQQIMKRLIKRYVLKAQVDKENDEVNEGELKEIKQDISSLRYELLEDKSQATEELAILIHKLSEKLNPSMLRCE
In short: as §2

Orai1 [5] = biological target: T2, Orai1 (Homo sapiens, UniProt Q96D31); assay type: cell-based; details: Orai1 alone, 100 μM, with or without 360 nm light
TRPV1 = TRPV1 (Homo sapiens, UniProt Q8NER1); assay: Ca2+ imaging of TRPV1-mediated Ca2+ influx in STIM DKO cells; assay type: cell-based; details: 100 μM
Sequence of TRPV1 (Q8NER1 whole entry, species assumed): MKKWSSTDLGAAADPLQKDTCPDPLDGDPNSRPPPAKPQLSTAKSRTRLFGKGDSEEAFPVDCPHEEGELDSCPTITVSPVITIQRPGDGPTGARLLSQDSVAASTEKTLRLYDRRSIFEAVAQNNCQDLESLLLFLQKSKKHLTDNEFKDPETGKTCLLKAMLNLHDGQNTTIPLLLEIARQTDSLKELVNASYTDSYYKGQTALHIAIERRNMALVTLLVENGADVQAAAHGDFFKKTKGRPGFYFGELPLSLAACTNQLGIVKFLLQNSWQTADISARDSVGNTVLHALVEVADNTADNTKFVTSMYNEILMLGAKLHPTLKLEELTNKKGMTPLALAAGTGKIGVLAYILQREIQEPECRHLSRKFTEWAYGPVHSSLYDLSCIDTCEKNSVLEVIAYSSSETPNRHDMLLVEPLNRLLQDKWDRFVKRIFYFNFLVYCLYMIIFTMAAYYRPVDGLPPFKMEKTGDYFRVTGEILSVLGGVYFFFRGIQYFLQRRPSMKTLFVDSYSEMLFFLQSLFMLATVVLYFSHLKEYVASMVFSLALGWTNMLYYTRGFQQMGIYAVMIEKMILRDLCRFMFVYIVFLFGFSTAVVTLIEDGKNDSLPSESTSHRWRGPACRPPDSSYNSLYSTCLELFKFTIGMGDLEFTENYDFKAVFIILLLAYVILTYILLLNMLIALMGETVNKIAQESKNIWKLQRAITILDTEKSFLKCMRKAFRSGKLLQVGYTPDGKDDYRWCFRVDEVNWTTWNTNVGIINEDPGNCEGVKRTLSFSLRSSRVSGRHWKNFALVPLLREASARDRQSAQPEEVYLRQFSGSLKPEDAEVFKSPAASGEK
In short: as §2

[6] = biological target: STIM1 and Orai1 (CRAC channel) (Homo sapiens, UniProt Q96D31); assay: Whole-cell patch-clamp CRAC current in HEK293 cells expressing STIM1 and Orai1; assay type: cell-based
Sequence of STIM1 and Orai1 (CRAC channel) (Q96D31 whole entry): as the sequence (Q96D31 whole entry V102A) above, with A102V counted along it
Sequence of STIM1 and Orai1 (CRAC channel) (Q13586 23-685 partner): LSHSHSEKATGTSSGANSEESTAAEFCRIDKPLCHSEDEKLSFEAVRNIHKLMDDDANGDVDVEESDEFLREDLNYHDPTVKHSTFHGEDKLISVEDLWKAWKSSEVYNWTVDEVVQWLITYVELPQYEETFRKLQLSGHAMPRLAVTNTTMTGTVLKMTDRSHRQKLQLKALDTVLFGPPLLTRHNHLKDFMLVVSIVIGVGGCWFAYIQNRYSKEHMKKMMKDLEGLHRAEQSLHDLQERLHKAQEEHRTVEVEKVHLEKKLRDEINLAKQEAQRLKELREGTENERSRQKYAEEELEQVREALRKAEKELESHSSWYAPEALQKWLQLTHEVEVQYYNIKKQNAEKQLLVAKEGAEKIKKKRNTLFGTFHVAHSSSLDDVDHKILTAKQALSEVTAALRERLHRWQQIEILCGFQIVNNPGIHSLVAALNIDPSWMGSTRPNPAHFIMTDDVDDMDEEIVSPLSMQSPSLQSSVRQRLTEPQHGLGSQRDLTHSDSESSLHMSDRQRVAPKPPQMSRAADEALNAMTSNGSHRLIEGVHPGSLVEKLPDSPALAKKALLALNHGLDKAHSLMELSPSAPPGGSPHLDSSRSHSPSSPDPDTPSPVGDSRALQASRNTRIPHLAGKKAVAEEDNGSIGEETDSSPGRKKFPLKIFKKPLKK

[7] = system: O1N–O3C chimeric Orai channel; assay: Current recording, STIM1 with chimeric O1N–O3C channel; assay type: cell-based; details: 10 μM
In short: as §1

[8] = system: NFAT transcription in Jurkat NFAT-P/Luciferase (JNL) cells; assay: NFAT-dependent luciferase assay in JNL cells; assay type: cell-based, human; details: 100 μM
[9] = Photostability under repeated illumination; assay type: physicochemical; details: eight cycles 365/520 nm, 1% DMSO in PBS
In short: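 Test compound at 26 μM in 1% DMSO/PBS was exposed to eight cycles of alternating 5-min 365 nm and 520 nm LED illumination. Absorbance at 329 nm was recorded throughout.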

Orai3 [10] = biological target: T3, Orai3 (Homo sapiens, UniProt Q9BRQ5); assay: Ca2+ imaging of SOCE, Orai TKO HEK293 cells expressing STIM1 and Orai3; assay type: cell-based; details: 100 μM, dark
SOCE in TG neurons = assay: Ca2+ imaging of SOCE in cultured trigeminal ganglion neurons; assay type: cell-based, mouse; details: 100 μM
In short: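 Mouse trigeminal ganglion neurons were acutely dissociated, cultured and loaded with Cal-590. They were held for 10 min in Ca2+-free solution with 1 μM thapsigargin, with or without 100 μM test compound. SOCE was then induced by superfusion with 0.5 mM Ca2+, without or with 360 nm illumination. Fluorescence time courses came from n = 71 to 179 cells per group.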

[11] = system: O3N–O1C chimeric Orai channel; assay: Current recording, STIM1 with chimeric O3N–O1C channel; assay type: cell-based; details: 10 μM
In short: as §1

Orai3 [12] = biological target: T3, Orai3; assay: Current recording, HEK293 cells expressing Orai3 alone; assay type: cell-based; details: 100 μM, with or without 360 nm light
[13] = system: capsaicin-induced nocifensive behavior; assay: Capsaicin-induced forelimb eye wiping test; assay type: in vivo, mouse
In short: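 Male C57BL/6JOLAHSD mice (3–4 wk, 5–6 per group) were handled for 2 d and habituated to the cage for 10 min. A 10-μL drop went to the right eye: vehicle (0.1% ethanol in SES), 1 μM capsaicin, 100 μM test compound, or capsaicin plus compound. Forelimb wipes were counted for 5 min, starting 5 min after dosing. Where used, 365 nm light (16 mW/cm², 3 cm, 60 s) was given and counting began 5 min later. Light alone was also tested.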

SOCE in HEK293 cells = assay: Ca2+ imaging of SOCE in HEK293 cells; assay type: cell-based; details: 100 μM, 1 mM Ca2+, TG
Orai1 [14] = biological target: T2, Orai1; assay: Ca2+ imaging of SOCE, Orai TKO HEK293 cells expressing STIM1 and Orai1; assay type: cell-based; details: 100 μM, dark
[15] = system: EMT6-GFP murine breast cancer cells; assay: Pulmonary metastatic assay; assay type: in vivo, mouse
In short: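 EMT6-GFP cells were treated for 1 h with 1% DMSO or 200 µM test compound, with or without 10 s of 365 nm light (16 mW/cm²) at 0, 30 and 60 min. They were then washed and injected into the tail vein of 8-wk BALB/c mice (5 × 10⁴ cells). After 20 min, lungs were perfused, agarose-inflated and cut into 1–2 mm slices. Slices were cultured 7 d at 37 °C, and GFP⁺ colonies counted (3 slices/mouse, 5 mice/group). GFP⁺ cell percentage was then measured by flow cytometry.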

STIM1 = STIM1 (Homo sapiens, UniProt Q13586); assay: TIRFM of STIM1 clustering at ER–PM junctions; assay type: cell-based; details: 100 μM, after ER Ca2+ depletion with TG
Sequence of STIM1 (Q13586 23-685, species assumed): as the sequence (Q13586 23-685 partner) above
In short: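 TIRFM used a 100× (N.A. 1.49) objective. STIM1-mCherry cells were held in zero-Ca2+ solution with 400 nM thapsigargin for 10 min, then received 100 μM test compound and were imaged before and 20 min after. Orai1-EGFP/STIM1-mCherry cells were preincubated with 100 μM compound in zero Ca2+ and imaged before and 10 min after adding 400 nM thapsigargin.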

[16] = cells treated with 200 μM, no illumination

Sequence of Orai1 P245L (Q96D31 whole entry P245L, the tested form may be a part): as the sequence (Q96D31 whole entry V102A) above, with A102V, P245L counted along it

SMILES: O=C(Nc1ccn(Cc2ccc(O)cc2C(F)(F)F)n1)c1c(F)cccc1F [GSK7975A]
Sensitivity of Orai3 current [1]: sensitive

SMILES: O=C(Nc1ccn(Cc2ccccc2Oc2ccccc2)n1)c1c(F)cccc1F [GSK5503A]
Sensitivity of Orai3 current [1]: sensitive

Effect on Orai1 P245L current (Orai1 P245L): strongly inhibited
Effect on SOCE mediated by Orai2 (Orai2): strongly inhibits
Trans isomer content, dark-adapted [2]: 94%
Effect on TRPC6-mediated Ca2+ influx (TRPC6): did not affect
Ki [3]: 131 ± 24 µM
inhibition at 100 µM ([3]; read-out: Average inhibition of Orai3 activity): ~35%
Effect on sodium–calcium exchange activity (NCX1): did not inhibit
Ki [4]: 15.5 ± 1.8 µM
Effect on Orai1 V102A current (Orai1 V102A): negligible effect
Effect on TRPC3-mediated Ca2+ influx (TRPC3): did not affect
Current change on application (Orai1 [5]): did not induce a notable current change
Effect on TRPV1-mediated Ca2+ influx (TRPV1): did not affect
TRPV1 activity in presence of cis or trans conformations (TRPV1; HEK293 STIM DKO cells expressing TRPV1): unchanged
Control of channel activity when infused into the cytosol via the patch pipette ([6]; 0.5 mM in pipette solution): failed to do so
Ki ([6]; Ki, dose-inhibition analysis, HEK293 STIM1+Orai1, LOCI-1 n = 3, LOCI-2 n = 4): 5.5 ± 0.26 µM
Restoration of inhibited current by 360 nm light ([6]; LOCI-1 10 μM, LOCI-2 10 μM, 2-APB 100 μM): fully restored
Photofatigue on repeated illumination [9]: without significant photofatigue
Effect on SOCE mediated by Orai3 (Orai3 [10]): not
Current change on application (Orai3 [12]): did not induce a notable current change
Effect on SOCE mediated by Orai1 (Orai1 [14]): strongly inhibits
Effect on clustering of STIM1 in puncta at ER–PM junctions (STIM1): did not affect
SMILES: OB(O)c1ccc(/N=N/c2ccccc2)cc1 [LOCI-1]
Effect on IP3-mediated Ca2+ release (InsP3R): did not affect
Effect on O1N–O3C channel current [7]: strongly inhibited
Inhibition of NFAT transcription ([8]; 16 h, in the dark): more than 80%
NFAT transcription after 365 nm light ([8]; two pulses of 365 nm light): fully restore transcription to control levels
Effect on SOCE in TG neurons (SOCE in TG neurons): inhibited
Effect on O3N–O1C channel current [11]: small and inconsistent effect
Eye wiping response, applied alone ([13]; 100 μM alone, topical to eye): neither LOCI-1 nor 365 nm light elicits an appreciable nocifensive behavior
Inhibitory effect on eye wiping after a pulse of 365 nm light ([13]; 100 μM with 1 μM capsaicin, 365 nm 60 s): fully reversed
Eye wiping response, cotreatment with capsaicin ([13]; 100 μM with 1 μM capsaicin, topical to eye, vs capsaicin alone): significantly lower responses
Effect on SOCE (SOCE in HEK293 cells): inhibited
GFP-positive cancer cells in lung tissue ([15]; cells treated with 200 μM and 365 nm illumination): ~1.3%
GFP-positive cancer cells in lung tissue [15, 16]: ~0.65%
Number of metastatic colonies vs DMSO [15, 16]: significantly fewer metastatic colonies
